The structures appear in SMILES notation.

In this assay the test system is Calf thymus DNA. The experiment in a line: Binding constant to DNA measured spectrophotometrically. The settings on record: Bos taurus. It is filed as nucleic-acid assay. The procedure, abridged: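 Calf thymus DNA, stripped of residual protein and dialyzed into PIPES 00 buffer (0.01 M PIPES, 0.001 M EDTA, NaOH to pH 7.00, [Na⁺] 0.019 M). DNA-P concentration was read at 260 nm with ε 6600 M⁻¹ cm⁻¹. Equilibrium binding constants were obtained spectrophotometrically by an earlier-reported procedure.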
The compound `CN(C)CCSc1nccc(-c2cccn2C)n1` came in with a K of 10100 M⁻¹.

The compound `CN(C)CCNc1nccc(-c2cccs2)n1` had a K of 4400 M⁻¹.

For `CSc1cc(-c2cccs2)nc(NCCN(C)C)n1`, the K was 13700 M⁻¹.

Take `CN(C)CCSc1nccc(-c2ccco2)n1`: the K was 3500 M⁻¹.

`CN(C)CCOc1ccc(-c2ccccc2)cc1` showed a K of 3000 M⁻¹.

`CN(C)CCSc1nccc(-c2cccs2)n1` yielded a K of 18700 M⁻¹.

`CN(C)CCOc1cccc(-c2ccccc2)c1` showed a K of 3000 M⁻¹.

`CN(C)CCOc1ccccc1-c1ccccc1` came in with a K of 3000 M⁻¹.

Take `CN(C)CCNc1nccc(-c2nccs2)n1`: the K was found to be 3900 M⁻¹.

For `CN(C)CCOc1nccc(-c2cccs2)n1`, the K worked out at 3400 M⁻¹.

Regarding `Cc1cnc(SCCN(C)C)nc1-c1cccs1`, the K stood at 48000 M⁻¹.

`Cc1ccnc(-c2cc(COCCN(C)C)ccn2)c1` came in with a K of 3000 M⁻¹.

Turning to `CSc1nc(NCCN(C)C)cc(-c2cccs2)n1`, the K was determined as 6800 M⁻¹.

Turning to `CN(C)CCSc1nccc(-c2nccs2)n1`, the K was found to be 9250 M⁻¹.

Regarding `Cc1cc(-c2cccs2)nc(SCCN(C)C)n1`, the K came out at 24800 M⁻¹.

`CN(C)CCSc1nccc(-c2ccccc2)n1` came in with a K of 8600 M⁻¹.

The record behind these values is ChEMBL document CHEMBL1124296, “Molecular basis for bleomycin amplification: conformational and stereoelectronic effects in unfused amplifiers” (J Med Chem, 1988).
